# In ChEMBL document CHEMBL4689842, “EUbOPEN Chemogenomics Library wave 1” (2021):
# Tests used:
# Format in all cases: toxicity, cell-based
# HEK-293T = experiment: Incucyte cell viability with HEK293T; conditions: human, 10 µM, compound concentration 10 uM; note: filed as whole numbers so only -1 and 0 and 1 occur
# U2OS [1] = experiment: Multiplex assay against U2OS; conditions: human
# Procedure, shortened: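 With compound added, live cells were imaged on a CQ1 microscope at 37°C and 5% CO2; staining with Hoechst33342, BioTracker Green Microtubule Cytoskeleton Dye, MitoTracker Red and Annexin V Alexa Fluor 680 had been done at seeding. The CellPathfinder machine-learning gating scheme split cells into Hoechst high-intensity objects or normal cells, normal cells into healthy, pyknosed or fragmented nuclei, and pyknosed cells into mitotic or apoptotic. The tubulin, mitochondrial-mass and membrane-permeability phenotypes are per cents of healthy-nucleus cells.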
# U2OS [2] = experiment: Incucyte cell viability with U2OS; conditions: human, 10 µM, compound concentration 10 uM; note: filed as whole numbers so only -1 and 0 and 1 occur
# Fibroblast = experiment: Incucyte cell viability with human fibroblast; conditions: 10 µM, compound concentration 10 uM; note: filed as whole numbers so only -1 and 0 and 1 occur
# [3] = 0 h, replicate number 2, timepoint 0 hours
# [4] = 6 h, replicate number 1, timepoint 6 hours
# [5] = 12 h, replicate number 1, timepoint 12 hours
# [6] = 18 h, replicate number 1, timepoint 18 hours
# [7] = 24 h, replicate number 1, timepoint 24 hours
# [8] = 12 h, 1 µM, compound concentration 1 uM, replicate 1
# [9] = 12 h, 1 µM, compound concentration 1 uM, replicate 2
# [10] = 12 h, 10 µM, compound concentration 10 uM, replicate 1
# [11] = 12 h, 10 µM, compound concentration 10 uM, replicate 2
# [12] = 24 h, 1 µM, compound concentration 1 uM, replicate 1
# [13] = 24 h, 1 µM, compound concentration 1 uM, replicate 2
# [14] = 24 h, 10 µM, compound concentration 10 uM, replicate 1
# [15] = 24 h, 10 µM, compound concentration 10 uM, replicate 2
# [16] = 48 h, 1 µM, compound concentration 1 uM, replicate 1
# [17] = 48 h, 1 µM, compound concentration 1 uM, replicate 2
# [18] = 48 h, 10 µM, compound concentration 10 uM, replicate 1
# [19] = 48 h, 10 µM, compound concentration 10 uM, replicate 2
# [20] = 0 h, replicate number 1, timepoint 0 hours
# [21] = 18 h, replicate number 2, timepoint 18 hours
compound,measurement,setting,value
Nc1ccc(C(=O)Nc2cccc(-c3nc(N4CCOCC4)c4oc5ncccc5c4n3)c2)cn1,Growth Rate,HEK-293T; [3],0
same,Growth Rate,HEK-293T; [4],0
same,Growth Rate,HEK-293T; [5],0
same,Growth Rate,HEK-293T; [6],0
same,Growth Rate,HEK-293T; [7],0
same,Population Apoptotic (%),U2OS [1]; [8],42%
same,Population Fragmented Nuclei (%),U2OS [1]; [8],20%
same,Population Healthy Nuclei (%),U2OS [1]; [8],64%
same,Population Hoechst High Intensity Objects (%),U2OS [1]; [8],10%
same,Population Mitochondria Different-Phenotype (%),U2OS [1]; [8],36%
same,Population Mitotic Cells (%),U2OS [1]; [8],57%
same,Population Normal (%),U2OS [1]; [8],89%
same,Population Pyknosed Nuclei (%),U2OS [1]; [8],15%
same,Population Tubulin-Different-Phenotype (%),U2OS [1]; [8],54%
same,Total Cell Count,U2OS [1]; [8],215
same,Population Apoptotic (%),U2OS [1]; [9],9%
same,Population Healthy Nuclei (%),U2OS [1]; [9],61%
same,Population Mitochondria Different-Phenotype (%),U2OS [1]; [9],21%
same,Population Mitotic Cells (%),U2OS [1]; [9],90%
same,Population Pyknosed Nuclei (%),U2OS [1]; [9],17%
same,Population Tubulin-Different-Phenotype (%),U2OS [1]; [9],28%
same,Total Cell Count,U2OS [1]; [9],55
same,Population Apoptotic (%),U2OS [1]; [10],56%
same,Population Fragmented Nuclei (%),U2OS [1]; [10],57%
same,Population Healthy Nuclei (%),U2OS [1]; [10],24%
same,Population Hoechst High Intensity Objects (%),U2OS [1]; [10],21%
same,Population Mitochondria Different-Phenotype (%),U2OS [1]; [10],83%
same,Population Mitotic Cells (%),U2OS [1]; [10],43%
same,Population Normal (%),U2OS [1]; [10],78%
same,Population Pyknosed Nuclei (%),U2OS [1]; [10],18%
same,Population Tubulin-Different-Phenotype (%),U2OS [1]; [10],93%
same,Total Cell Count,U2OS [1]; [10],191
same,Population Apoptotic (%),U2OS [1]; [11],51%
same,Population Fragmented Nuclei (%),U2OS [1]; [11],62%
same,Population Healthy Nuclei (%),U2OS [1]; [11],15%
same,Population Hoechst High Intensity Objects (%),U2OS [1]; [11],19%
same,Population Mitochondria Different-Phenotype (%),U2OS [1]; [11],76%
same,Population Mitotic Cells (%),U2OS [1]; [11],48%
same,Population Normal (%),U2OS [1]; [11],80%
same,Population Pyknosed Nuclei (%),U2OS [1]; [11],22%
same,Population Tubulin-Different-Phenotype (%),U2OS [1]; [11],90%
same,Total Cell Count,U2OS [1]; [11],69
same,Population Apoptotic (%),U2OS [1]; [12],46%
same,Population Fragmented Nuclei (%),U2OS [1]; [12],16%
same,Population Healthy Nuclei (%),U2OS [1]; [12],65%
same,Population Hoechst High Intensity Objects (%),U2OS [1]; [12],7%
same,Population Mitochondria Different-Phenotype (%),U2OS [1]; [12],31%
same,Population Mitotic Cells (%),U2OS [1]; [12],53%
same,Population Normal (%),U2OS [1]; [12],92%
same,Population Pyknosed Nuclei (%),U2OS [1]; [12],17%
same,Population Tubulin-Different-Phenotype (%),U2OS [1]; [12],51%
same,Total Cell Count,U2OS [1]; [12],221
same,Population Apoptotic (%),U2OS [1]; [13],21%
same,Population Fragmented Nuclei (%),U2OS [1]; [13],28%
same,Population Healthy Nuclei (%),U2OS [1]; [13],52%
same,Population Hoechst High Intensity Objects (%),U2OS [1]; [13],5%
same,Population Mitochondria Different-Phenotype (%),U2OS [1]; [13],42%
same,Population Mitotic Cells (%),U2OS [1]; [13],78%
same,Population Normal (%),U2OS [1]; [13],95%
same,Population Pyknosed Nuclei (%),U2OS [1]; [13],18%
same,Population Tubulin-Different-Phenotype (%),U2OS [1]; [13],27%
same,Total Cell Count,U2OS [1]; [13],57
same,Population Apoptotic (%),U2OS [1]; [14],80%
same,Population Fragmented Nuclei (%),U2OS [1]; [14],59%
same,Population Healthy Nuclei (%),U2OS [1]; [14],14%
same,Population Hoechst High Intensity Objects (%),U2OS [1]; [14],23%
same,Population Mitochondria Different-Phenotype (%),U2OS [1]; [14],88%
same,Population Mitotic Cells (%),U2OS [1]; [14],19%
same,Population Normal (%),U2OS [1]; [14],76%
same,Population Pyknosed Nuclei (%),U2OS [1]; [14],26%
same,Population Tubulin-Different-Phenotype (%),U2OS [1]; [14],81%
same,Total Cell Count,U2OS [1]; [14],201
same,Population Apoptotic (%),U2OS [1]; [15],84%
same,Population Fragmented Nuclei (%),U2OS [1]; [15],60%
same,Population Healthy Nuclei (%),U2OS [1]; [15],5%
same,Population Hoechst High Intensity Objects (%),U2OS [1]; [15],19%
same,Population Mitochondria Different-Phenotype (%),U2OS [1]; [15],100%
same,Population Mitotic Cells (%),U2OS [1]; [15],15%
same,Population Normal (%),U2OS [1]; [15],80%
same,Population Pyknosed Nuclei (%),U2OS [1]; [15],34%
same,Population Tubulin-Different-Phenotype (%),U2OS [1]; [15],100%
same,Total Cell Count,U2OS [1]; [15],80
same,Population Apoptotic (%),U2OS [1]; [16],57%
same,Population Fragmented Nuclei (%),U2OS [1]; [16],18%
same,Population Healthy Nuclei (%),U2OS [1]; [16],60%
same,Population Hoechst High Intensity Objects (%),U2OS [1]; [16],9%
same,Population Mitochondria Different-Phenotype (%),U2OS [1]; [16],28%
same,Population Mitotic Cells (%),U2OS [1]; [16],42%
same,Population Normal (%),U2OS [1]; [16],90%
same,Population Pyknosed Nuclei (%),U2OS [1]; [16],21%
same,Population Tubulin-Different-Phenotype (%),U2OS [1]; [16],45%
same,Total Cell Count,U2OS [1]; [16],240
same,Population Apoptotic (%),U2OS [1]; [17],25%
same,Population Fragmented Nuclei (%),U2OS [1]; [17],28%
same,Population Healthy Nuclei (%),U2OS [1]; [17],53%
same,Population Hoechst High Intensity Objects (%),U2OS [1]; [17],7%
same,Population Mitochondria Different-Phenotype (%),U2OS [1]; [17],22%
same,Population Mitotic Cells (%),U2OS [1]; [17],75%
same,Population Normal (%),U2OS [1]; [17],92%
same,Population Pyknosed Nuclei (%),U2OS [1]; [17],17%
same,Population Tubulin-Different-Phenotype (%),U2OS [1]; [17],24%
same,Total Cell Count,U2OS [1]; [17],56
same,Population Fragmented Nuclei (%),U2OS [1]; [18],62%
same,Population Healthy Nuclei (%),U2OS [1]; [18],5%
same,Population Hoechst High Intensity Objects (%),U2OS [1]; [18],23%
same,Population Mitochondria Different-Phenotype (%),U2OS [1]; [18],76%
same,Population Normal (%),U2OS [1]; [18],76%
same,Population Pyknosed Nuclei (%),U2OS [1]; [18],31%
same,Population Tubulin-Different-Phenotype (%),U2OS [1]; [18],66%
same,Total Cell Count,U2OS [1]; [18],244
same,Population Apoptotic (%),U2OS [1]; [19],91%
same,Population Fragmented Nuclei (%),U2OS [1]; [19],65%
same,Population Healthy Nuclei (%),U2OS [1]; [19],8%
same,Population Hoechst High Intensity Objects (%),U2OS [1]; [19],16%
same,Population Mitochondria Different-Phenotype (%),U2OS [1]; [19],100%
same,Population Mitotic Cells (%),U2OS [1]; [19],8%
same,Population Normal (%),U2OS [1]; [19],83%
same,Population Pyknosed Nuclei (%),U2OS [1]; [19],26%
same,Population Tubulin-Different-Phenotype (%),U2OS [1]; [19],100%
same,Total Cell Count,U2OS [1]; [19],98
same,Growth Rate,U2OS [2]; [20],0
same,Growth Rate,U2OS [2]; [4],1
same,Growth Rate,U2OS [2]; [5],0
same,Growth Rate,U2OS [2]; [6],0
same,Growth Rate,U2OS [2]; [21],1
same,Growth Rate,U2OS [2]; [7],0
same,Growth Rate,Fibroblast; [20],0
same,Growth Rate,Fibroblast; [4],0
same,Growth Rate,Fibroblast; [5],0
same,Growth Rate,Fibroblast; [6],0
same,Growth Rate,Fibroblast; [21],1
same,Growth Rate,Fibroblast; [7],0
COc1cc(N2CCC(N(C)C)CC2)ccc1Nc1ncc(Cl)c(Nc2ccccc2P(C)(C)=O)n1,Growth Rate,HEK-293T; [4],0
same,Growth Rate,HEK-293T; [5],0
same,Growth Rate,HEK-293T; [6],0
same,Growth Rate,HEK-293T; [7],0
same,Growth Rate,U2OS [2]; [20],0
same,Growth Rate,U2OS [2]; [4],0
same,Growth Rate,U2OS [2]; [5],0
same,Growth Rate,U2OS [2]; [6],0
same,Growth Rate,U2OS [2]; [7],0
same,Growth Rate,Fibroblast; [3],0
same,Growth Rate,Fibroblast; [4],1
same,Growth Rate,Fibroblast; [5],0
same,Growth Rate,"Fibroblast; 12 h, replicate number 2, timepoint 12 hours",1
same,Growth Rate,Fibroblast; [6],0
same,Growth Rate,Fibroblast; [21],1
same,Growth Rate,Fibroblast; [7],0
